# Hits are enriched below; roughly 3.7% of the tested compounds scored in any of these assays.
# KCNQ1 pot – potentiates or activates the human KCNQ1 potassium channel. P51787. CHO-K1 KCNQ1, thallium flux FluxOR fluorescence; hits give high values. B-score at 10 µM. 310,000 tested, 0.35% active;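 active = fluorescence ratio B-score, a plate-corrected score, at least three library SD, with initial intensity B-score within 5 SD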
#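 Schedule – 37 °C overnight plating, 90-min dark dye load, 20-min compound pretreatment · System – stable KCNQ1 CHO-K1 line · Probe or stimulus – thallium- and potassium-containing depolarizing buffer · Measured by – kinetic FluxOR fluorescence, 10 s baseline plus 110 s post-stimulus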
# KCNQ1 block – blocks the human KCNQ1 potassium channel | CHO-K1 KCNQ1, FluxOR thallium flux fluorescence; hits give high values | B-score at 10 µM | 310,000 tested, 1.3% active | AID 2642;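 active = compounds whose thallium flux B-score, printed positive for inhibition, exceeds three library SD while starting fluorescence stays within three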;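 also: channel opened by potassium depolarization with thallium stimulus after 20 min compound exposure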
# KCNK3 inh – human KCNK3 channel inhibition, primary screen. CHO-KCNK3 thallium flux, FluxOR fluorescence; hits give low values. B-score at 10 µM. 340,000 tested, 0.84% active. O14649;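 active = B-score under library mean minus 4 SD, starting fluorescence ratio at most library mean plus 5 SD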;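 also: more negative B-score means stronger inhibition of thallium flux through KCNK3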
# KCNK9 block – inhibitors of human KCNK9 two-pore domain potassium channel. Q9NPC2. HEK293 KCNK9, FluxOR thallium flux fluorescence; hits give low values. B-score at 10 µM. 310,000 tested, 1.2% active;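 active = ratio B-score over 3 SD below the library mean, with starting fluorescence within 5 SD of its mean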;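 also: negative B-score means less thallium flux so channel inhibition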
# Kir21 block – inhibitors of mouse Kir2.1 inward-rectifier potassium channel. P35561. HEK293-Kir2.1, FluxOR thallium flux fluorescence; hits give low values. B-score at 10 µM. 310,000 tested, 0.85% active;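 active = fluorescence ratio B-score at or below minus 3 SD of library scores, with starting-brightness B-score within 2 SD, cut at about -4.2 in these data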;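 also: channel flux triggered by added potassium and thallium sulfate stimulus; B-score of peak minus minimum fluorescence over baseline after thallium stimulus; more negative B-score means stronger Kir2.1 block with less thallium influx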
# Target sequence (P35561 whole entry, looked up): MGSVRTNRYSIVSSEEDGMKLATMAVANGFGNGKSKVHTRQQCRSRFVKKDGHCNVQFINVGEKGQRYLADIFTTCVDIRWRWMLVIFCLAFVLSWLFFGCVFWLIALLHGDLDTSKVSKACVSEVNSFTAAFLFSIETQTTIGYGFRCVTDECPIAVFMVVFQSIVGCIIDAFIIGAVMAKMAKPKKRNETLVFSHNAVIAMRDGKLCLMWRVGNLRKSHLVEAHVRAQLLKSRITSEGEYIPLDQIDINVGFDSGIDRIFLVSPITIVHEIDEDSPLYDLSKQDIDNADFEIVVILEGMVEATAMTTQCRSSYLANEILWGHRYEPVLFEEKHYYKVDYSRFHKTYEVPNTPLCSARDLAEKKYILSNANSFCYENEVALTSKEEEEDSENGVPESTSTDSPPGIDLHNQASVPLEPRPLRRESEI
# hERG rescue – hERG (human) protection from proarrhythmic block; Q12809; CHO-hERG, FluxOR thallium flux, dofetilide IC70 present; activation (rescue from dofetilide block), less the hit threshold, % at 10 µM; 310,000 tested, 0.51% active; AID 1511;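 active = activation above the mean of controls blocked by dofetilide plus 5 SD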;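 also: thallium influx through hERG after potassium depolarization seen as dye fluorescence rise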
# Active calls of the source: *; i = inactive; . = no result given.
SMILES,KCNQ1 pot,KCNQ1 block,KCNK3 inh,KCNK9 block,Kir21 block,hERG rescue
CCOc1cc(CNCc2ccccc2)ccc1OCC(=O)NC1CCCCC1,i,i,i,i,-4.4*,-3
Cc1nnc(C)n1/N=C/c1cc(Br)ccc1O,i,i,i,i,1.3,-6
COc1ccc2nc(N3C(=O)/C(=C/c4ccccc4)NC3=S)sc2c1,62*,i,i,i,0.8,63*
CCOC(=O)C1C2C=CC(CC2)N1c1ccccc1 (stereo not drawn),i,i,i,i,-1.9,-8
C/C(=N\OCc1ccccc1C#N)c1cc2ccccc2o1,i,i,i,-7.1*,0.54,-5
Cn1c(N)c(C(=O)COC(=O)CSc2cccc3cccc(Cl)c23)c(=O)n(C)c1=O,i,i,i,i,1.1,-13
COc1c(C)cc(C(=O)C2CCCN(C(=O)c3cc(C)n(C)n3)C2)cc1C (stereo not drawn),i,i,i,i,-0.56,-1
O=C(NCCc1c[nH]c2ccccc12)c1cnccn1,i,i,i,i,0.28,-9
O=C(COc1cc2oc(=O)c3c(c2cc1Cl)CCCC3)NCC1CCC(C(=O)O)CC1 (stereo not drawn),i,i,i,i,0.57,-11
C(=N\Nc1nc(-c2ccccc2)cs1)/c1ccncc1,i,i,i,i,-0.89,-17
CC(=O)N(Cc1c(C)nn(-c2ccccc2)c1Cl)c1ccc(Cl)cc1,i,i,i,i,-5.1*,-19
Cc1ccccc1NP1(=O)OCCCN1Cc1ccccc1Cl (stereo not drawn),.,.,i,.,.,.
COc1ccccc1N1C(=O)C2C(C(=O)c3ccccc3)=NN(c3ccc(C)cc3)C2C1=O (stereo not drawn),i,6*,i,i,0.2,-10
CCOc1ccc(/C=C2\SC(=O)N(CCNC(=O)C3COc4ccccc4O3)C2=O)cc1OC (stereo not drawn),i,i,i,i,0.09,-16
CN(Cc1cccc2cnccc12)C(=O)c1cc(COc2ccc(F)cc2F)on1,i,i,i,i,-0.94,-12
COc1ccc(NC(=O)NCCCCc2ccccc2)c(OC)c1,i,i,i,i,-0.8,4.6*
Cc1ccc(NC(=S)N(CCN(C)C)C(C)c2ccco2)cc1C (stereo not drawn),i,i,i,i,-0.16,-6
CCc1nc(N2CCN(CC(=O)NCC3CCCO3)CC2)c(C#N)c2c1COC(C)(C)C2 (stereo not drawn),i,i,i,i,-0.55,-8
Oc1[nH]c2c(Cl)cc(Cl)cc2c1N=NC(=S)NCC1CCCO1 (stereo not drawn),52*,i,i,i,0.84,12*
Cc1ccc(C(=O)N/N=C(/CC(=O)c2cccs2)C(F)(F)F)cc1,13*,i,i,i,1.3,16*
C=C1CCC[C@]2(C)C[C@H]3OC(=O)C(CNCCN(CC)CC)[C@H]3CC12 (stereo partly drawn),i,i,i,i,-0.93,-5
Cc1cccc(OCCSc2nncn2C)c1,i,i,i,i,-0.63,9.8*
COc1ccc(C2C(C(C)=O)=C(C)N=c3s/c(=C\c4cc(C)n(C)c4C)c(=O)n32)c(OC)c1 (stereo not drawn),i,9*,i,i,-3.2,-25
CC(=O)O/N=C/c1c(C)c(C=O)n2ccccc12,i,i,i,i,-1.2,-10
CC(c1cccs1)N(C)Cc1nc(CCc2ccccc2)no1 (stereo not drawn),i,i,i,i,0.26,-12
SMILES,KCNQ1 pot,KCNQ1 block,KCNK3 inh,KCNK9 block,Kir21 block,hERG rescue
Cc1cc(S(=O)(=O)NCc2ccccc2)ccc1OCC(=O)NCc1ccncc1,i,i,i,i,0.19,-9
CCOc1ccc(NC(=S)N(CCN2CCOCC2)Cc2cc3cc4c(cc3[nH]c2=O)OCO4)cc1,i,i,i,i,1.4,-11
Cc1ccc(N2C(=O)c3ccc(C(=O)Nc4cccnc4)cc3C2=O)c(C)c1,i,i,i,i,-0.13,4.7*
Cc1ccc(S(=O)(=O)NCCCN2CCCC2)cc1,i,i,i,i,0.89,-7
Nc1cc(=O)[nH]c(SCC(=O)Nc2ccccc2Sc2ccc(Cl)cc2)n1,i,i,i,i,-0.09,-14
C/C=C/c1ccc(OCCOCCNCc2ccccc2)c(OC)c1,i,i,i,i,-6.2*,-12
c1ccc2c(OCCCCN3CCOCC3)cccc2c1,i,i,i,i,-0.16,-3
CCOC(=O)c1cc(-c2ccc(F)cc2)n(CCC(=O)NC2CCN(Cc3ccccc3)CC2)c1C,i,i,i,i,-4.6*,-12
COc1ccc(CC(=O)N(Cc2ccccc2)C(C)C)cc1,i,i,i,i,-4.3*,-5
Cc1ccc(C(C)C)cc1S(=O)(=O)NC1CC(C)(C)NC(C)(C)C1,i,i,i,i,-1.8,3
CCOC(=O)c1c(NC(=O)CN2CCN(C(=O)c3ccco3)CC2)sc2c1CCCC2,14*,i,i,i,-0.42,29*
COc1ccc(-c2c[n+](CC(=O)OC3CC(C)CCC3C(C)C)c3n2CCC3)cc1 (stereo not drawn),i,i,i,i,-5.2*,-20
Cc1cccc(NC(=O)c2ccc(C(=O)c3ccccc3)cc2)n1,i,i,i,i,0.64,-17
Cc1ccc(CNCC(O)c2ccccc2)s1 (stereo not drawn),i,i,i,i,-5.3*,-1
Cc1ccc(NC(=S)N(CCCN2CCCC2)Cc2cccn2Cc2ccc(Cl)cc2)cc1Cl,i,7*,i,i,0.5,-12
O=C(Oc1ccc(C(=S)N2CCCCC2)cc1)c1ccccc1,i,i,i,i,-4.6*,-5
O=C(NC(=S)NCc1ccc(-c2nc3ccccc3s2)cc1)c1ccco1,i,i,i,i,0.18,5.5*
CCCc1cc(=O)oc2cc(C)cc(OCC(=O)N[C@@H](CSCc3ccccc3)C(=O)O)c12,i,i,i,i,-0.61,-5
O=C1/C(=C/c2ccc(O)c([N+](=O)[O-])c2)SC(=S)N1Cc1ccccc1,i,8*,i,i,0.61,-14
CCCc1nc2c(s1)CCc1onc(-c3cccc([N+](=O)[O-])c3)c1-2,i,i,i,i,-0.83,-5
C=CCn1c(C)nnc1SCC(=O)Nc1cc(S(=O)(=O)N2CCCC2)ccc1Cl,.,.,i,.,.,.
COc1cc(NC(=O)[C@@H](NC(=O)N2CCn3c2nc2ccccc23)C(C)C)cc(OC)c1,i,i,i,i,-0.43,-6
